Tests used:
Staphylococcus aureus [1] = assay: Antibacterial activity against methicillin-resistant Staphylococcus aureus clinical isolate by broth microdilution method; assay type: functional
Method in brief: (§1)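 MICs by CLSI broth microdilution in frozen trays pre-loaded with serial dilutions of each agent. Quality-control strains run in parallel: E. faecalis ATCC 29212 and ATCC 51299, S. aureus ATCC 29213, S. pneumoniae ATCC 49619. Comparator susceptibility categories follow CLSI breakpoints. Methicillin resistance in staphylococci assigned from the oxacillin MIC.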

[2] = Antibacterial activity against Streptococcus sp. Group C clinical isolate by broth microdilution method; assay type: functional
Method in brief: (§2)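 MIC by CLSI broth microdilution in frozen microtiter trays holding serial dilutions of each agent, prepared from standard laboratory powders. E. faecalis ATCC 29212 and ATCC 51299, S. aureus ATCC 29213 and S. pneumoniae ATCC 49619 run in parallel as quality-control strains. Comparator susceptibility interpreted with CLSI breakpoints.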

Streptococcus sp. [3] = assay: Antibacterial activity against Streptococcus sp. Group F clinical isolate by broth microdilution method; assay type: functional
Method in brief: (§3)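 MIC by CLSI broth microdilution in frozen microtiter trays holding serial dilutions of each agent, prepared from standard laboratory powders. Comparator susceptibility interpreted with CLSI breakpoints.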

Streptococcus sp. [4] = assay: Antibacterial activity against Streptococcus sp. clinical isolate by broth microdilution method; assay type: functional; method in brief: as §3
Staphylococcus hominis [5] = assay: Antibacterial activity against methicillin-resistant coagulase-negative Staphylococcus hominis clinical isolate by broth microdilution method; assay type: functional; method in brief: as §1
[6] = tested on: Staphylococcus saprophyticus; assay: Antibacterial activity against methicillin-susceptible coagulase-negative Staphylococcus saprophyticus clinical isolate by broth microdilution method; assay type: functional; method in brief: as §1
Enterococcus faecium [7] = assay: Antibacterial activity against vancomycin-susceptible Enterococcus faecium clinical isolate by broth microdilution method; assay type: functional; method in brief: as §2
[8] = Antibacterial activity against Streptococcus sp. Group G clinical isolate by broth microdilution method; assay type: functional; method in brief: as §2
Staphylococcus warneri [9] = assay: Antibacterial activity against methicillin-susceptible coagulase-negative Staphylococcus warneri clinical isolate by broth microdilution method; assay type: functional; method in brief: as §1
Enterococcus faecalis [10] = assay: Antibacterial activity against vancomycin-resistant and teichoplanin-susceptible Enterococcus faecalis clinical isolate by broth microdilution method; assay type: functional; method in brief: as §1
Staphylococcus aureus [11] = assay: Antibacterial activity against methicillin-susceptible Staphylococcus aureus clinical isolate by broth microdilution method; assay type: functional; method in brief: as §1
Staphylococcus [12] = assay: Antibacterial activity against methicillin-resistant coagulase-negative unspeciated Staphylococcus clinical isolate by broth microdilution method; assay type: functional; method in brief: as §1
Enterococcus faecium [13] = assay: Antibacterial activity against vancomycin-resistant and teichoplanin-susceptible Enterococcus faecium clinical isolate by broth microdilution method; assay type: functional; method in brief: as §1
Streptococcus mitis = assay: Antibacterial activity against Streptococcus mitis clinical isolate by broth microdilution method; assay type: functional; method in brief: as §2
Staphylococcus simulans [14] = assay: Antibacterial activity against methicillin-susceptible coagulase-negative Staphylococcus simulans clinical isolate by broth microdilution method; assay type: functional; method in brief: as §1
[15] = tested on: Staphylococcus saprophyticus; assay: Antibacterial activity against methicillin-resistant coagulase-negative Staphylococcus saprophyticus clinical isolate by broth microdilution method; assay type: functional; method in brief: as §1
Streptococcus equinus = assay: Antibacterial activity against Streptococcus bovis clinical isolate by broth microdilution method; assay type: functional; method in brief: as §2
Staphylococcus cohnii [16] = assay: Antibacterial activity against methicillin-resistant coagulase-negative Staphylococcus cohnii clinical isolate by broth microdilution method; assay type: functional; method in brief: as §1
Staphylococcus [17] = assay: Antibacterial activity against daptomycin-nonsusceptible coagulase-negative Staphylococcus isolate 1285835 by broth microdilution method; assay type: functional; method in brief: as §2
[18] = tested on: Staphylococcus haemolyticus; assay: Antibacterial activity against methicillin-susceptible coagulase-negative Staphylococcus haemolyticus clinical isolate by broth microdilution method; assay type: functional; method in brief: as §1
Streptococcus agalactiae = assay: Antibacterial activity against Streptococcus agalactiae clinical isolate by broth microdilution method; assay type: functional; method in brief: as §2
[19] = tested on: Streptococcus intermedius; assay: Antibacterial activity against Streptococcus intermedius clinical isolate by broth microdilution method; assay type: functional; method in brief: as §2
Staphylococcus warneri [20] = assay: Antibacterial activity against methicillin-resistant coagulase-negative Staphylococcus warneri clinical isolate by broth microdilution method; assay type: functional; method in brief: as §1
Mammaliicoccus sciuri [21] = assay: Antibacterial activity against methicillin-resistant coagulase-negative Staphylococcus sciuri clinical isolate by broth microdilution method; assay type: functional; method in brief: as §1
Enterococcus faecalis [22] = assay: Antibacterial activity against vancomycin- and teichoplanin-nonsusceptible Enterococcus faecalis clinical isolate by broth microdilution method; assay type: functional; method in brief: as §1
Streptococcus oralis = assay: Antibacterial activity against Streptococcus oralis clinical isolate by broth microdilution method; assay type: functional; method in brief: as §2
Staphylococcus aureus [23] = assay: Antibacterial activity against daptomycin-nonsusceptible Staphylococcus aureus isolate 1176127 by broth microdilution method; assay type: functional; method in brief: as §1
Staphylococcus capitis [24] = assay: Antibacterial activity against methicillin-susceptible coagulase-negative Staphylococcus capitis clinical isolate by broth microdilution method; assay type: functional; method in brief: as §1
Streptococcus sanguinis = assay: Antibacterial activity against Streptococcus sanguinis clinical isolate by broth microdilution method; assay type: functional; method in brief: as §2
Staphylococcus xylosus [25] = assay: Antibacterial activity against methicillin-resistant coagulase-negative Staphylococcus xylosus clinical isolate by broth microdilution method; assay type: functional; method in brief: as §1
Staphylococcus aureus [26] = assay: Antibacterial activity against daptomycin-nonsusceptible Staphylococcus aureus isolate 1285404 by broth microdilution method
Streptococcus pyogenes = assay: Antibacterial activity against Streptococcus pyogenes clinical isolate by broth microdilution method; assay type: functional; method in brief: as §2
Staphylococcus capitis [27] = assay: Antibacterial activity against daptomycin-nonsusceptible Staphylococcus capitis isolate 1285355 by broth microdilution method; assay type: functional; method in brief: as §2
[28] = tested on: Staphylococcus haemolyticus; assay: Antibacterial activity against methicillin-resistant coagulase-negative Staphylococcus haemolyticus clinical isolate by broth microdilution method; assay type: functional; method in brief: as §1
Staphylococcus cohnii [29] = assay: Antibacterial activity against methicillin-susceptible coagulase-negative Staphylococcus cohnii clinical isolate by broth microdilution method; assay type: functional; method in brief: as §1
Staphylococcus hominis [30] = assay: Antibacterial activity against methicillin-susceptible coagulase-negative Staphylococcus hominis clinical isolate by broth microdilution method; assay type: functional; method in brief: as §1
Staphylococcus xylosus [31] = assay: Antibacterial activity against methicillin-susceptible coagulase-negative Staphylococcus xylosus clinical isolate by broth microdilution method; assay type: functional; method in brief: as §1
Staphylococcus simulans [32] = assay: Antibacterial activity against methicillin-resistant coagulase-negative Staphylococcus simulans clinical isolate by broth microdilution method; assay type: functional; method in brief: as §1
Staphylococcus [33] = assay: Antibacterial activity against methicillin-susceptible coagulase-negative unspeciated Staphylococcus clinical isolate by broth microdilution method; assay type: functional; method in brief: as §1
[34] = tested on: Streptococcus constellatus; assay: Antibacterial activity against Streptococcus constellatus clinical isolate by broth microdilution method; assay type: functional; method in brief: as §2
Staphylococcus capitis [35] = assay: Antibacterial activity against methicillin-resistant coagulase-negative Staphylococcus capitis clinical isolate by broth microdilution method; assay type: functional; method in brief: as §1
Staphylococcus aureus [36] = assay: Antibacterial activity against daptomycin-nonsusceptible Staphylococcus aureus isolate 1171055 by broth microdilution method; assay type: functional; method in brief: as §1
Enterococcus faecalis [37] = assay: Antibacterial activity against vancomycin-susceptible Enterococcus faecalis clinical isolate by broth microdilution method; assay type: functional; method in brief: as §1
Mammaliicoccus sciuri [38] = assay: Antibacterial activity against methicillin-susceptible coagulase-negative Staphylococcus sciuri clinical isolate by broth microdilution method; assay type: functional; method in brief: as §1
Staphylococcus aureus [39] = assay: Antibacterial activity against daptomycin-nonsusceptible Staphylococcus aureus isolate 1171063 by broth microdilution method; assay type: functional; method in brief: as §1
[40] = tested on: Staphylococcus epidermidis; assay: Antibacterial activity against methicillin-resistant coagulase-negative Staphylococcus epidermidis clinical isolate by broth microdilution method; assay type: functional; method in brief: as §1
Enterococcus faecium [41] = assay: Antibacterial activity against vancomycin- and teichoplanin-nonsusceptible Enterococcus faecium clinical isolate by broth microdilution method; assay type: functional; method in brief: as §1
[42] = tested on: Staphylococcus epidermidis; assay: Antibacterial activity against methicillin-susceptible coagulase-negative Staphylococcus epidermidis clinical isolate by broth microdilution method; assay type: functional; method in brief: as §1

CCCCCCCCCC(=O)N[C@@H](Cc1c[nH]c2ccccc12)C(=O)N[C@H](CC(N)=O)C(=O)N[C@@H](CC(=O)O)C(=O)N[C@@H]1C(=O)NCC(=O)N[C@@H](CCCN)C(=O)N[C@@H](CC(=O)O)C(=O)N[C@H](C)C(=O)N[C@@H](CC(=O)O)C(=O)NCC(=O)N[C@H](CO)C(=O)N[C@@H]([C@H](C)CC(=O)O)C(=O)N[C@@H](CC(=O)c2ccccc2N)C(=O)O[C@@H]1C
2 µg/mL: MIC50 (Enterococcus faecium [7]) | MIC50 (Enterococcus faecium [13]) | MIC50 (Enterococcus faecium [41])
> 1 µg/mL: MIC (Staphylococcus [17]) | MIC (Staphylococcus aureus [23]) | MIC (Staphylococcus aureus [26]) | MIC (Staphylococcus capitis [27]) | MIC (Staphylococcus aureus [36]) | MIC (Staphylococcus aureus [39])
0.25 µg/mL: MIC90 [2] | MIC90 (Streptococcus sp. [3]) | MIC50 (Streptococcus sp. [4]) | MIC90 [8] | MIC50 (Streptococcus mitis) | MIC50 (Streptococcus equinus) | MIC50 (Streptococcus agalactiae) | MIC90 (Streptococcus agalactiae) | MIC50 [19] | MIC50 (Streptococcus oralis) | MIC50 (Streptococcus sanguinis) | MIC50 [34]
1 µg/mL: MIC90 (Streptococcus sp. [4]) | MIC90 (Staphylococcus hominis [5]) | MIC90 [6] | MIC90 (Staphylococcus warneri [9]) | MIC90 (Staphylococcus [12]) | MIC90 (Streptococcus mitis) | MIC90 (Staphylococcus simulans [14]) | MIC90 [15] | MIC90 (Streptococcus equinus) | MIC90 (Staphylococcus cohnii [16]) | MIC90 [18] | MIC90 [19] | MIC90 (Staphylococcus warneri [20]) | MIC90 (Mammaliicoccus sciuri [21]) | MIC90 (Enterococcus faecalis [22]) | MIC90 (Streptococcus oralis) | MIC90 (Staphylococcus capitis [24]) | MIC90 (Streptococcus sanguinis) | MIC90 (Staphylococcus xylosus [25]) | MIC90 [28] | MIC90 (Staphylococcus cohnii [29]) | MIC90 (Staphylococcus hominis [30]) | MIC90 (Staphylococcus xylosus [31]) | MIC90 (Staphylococcus simulans [32]) | MIC90 (Staphylococcus [33]) | MIC90 [34] | MIC90 (Staphylococcus capitis [35]) | MIC50 (Enterococcus faecalis [37]) | MIC90 (Enterococcus faecalis [37]) | MIC90 (Mammaliicoccus sciuri [38]) | MIC90 [40] | MIC90 [42]
4 µg/mL: MIC90 (Enterococcus faecium [7]) | MIC90 (Enterococcus faecium [13]) | MIC90 (Enterococcus faecium [41])
0.5 µg/mL: MIC50 (Staphylococcus aureus [1]) | MIC90 (Staphylococcus aureus [1]) | MIC50 (Staphylococcus hominis [5]) | MIC50 [6] | MIC50 (Staphylococcus warneri [9]) | MIC (Enterococcus faecalis [10]) | MIC50 (Staphylococcus aureus [11]) | MIC90 (Staphylococcus aureus [11]) | MIC50 (Staphylococcus [12]) | MIC50 (Staphylococcus simulans [14]) | MIC50 [15] | MIC50 (Staphylococcus cohnii [16]) | MIC50 [18] | MIC50 (Staphylococcus warneri [20]) | MIC50 (Mammaliicoccus sciuri [21]) | MIC (Enterococcus faecalis [22]) | MIC50 (Enterococcus faecalis [22]) | MIC50 (Staphylococcus capitis [24]) | MIC50 (Staphylococcus xylosus [25]) | MIC50 [28] | MIC50 (Staphylococcus cohnii [29]) | MIC50 (Staphylococcus hominis [30]) | MIC50 (Staphylococcus xylosus [31]) | MIC50 (Staphylococcus simulans [32]) | MIC50 (Staphylococcus [33]) | MIC50 (Staphylococcus capitis [35]) | MIC50 (Mammaliicoccus sciuri [38]) | MIC50 [40] | MIC50 [42]
0.06 µg/mL: MIC50 [2] | MIC50 (Streptococcus sp. [3]) | MIC50 [8] | MIC50 (Streptococcus pyogenes) | MIC90 (Streptococcus pyogenes)

From ChEMBL document CHEMBL1255376, “Comparative surveillance study of telavancin activity against recently collected gram-positive clinical isolates from across the United States” (2008)
